In ChEMBL document CHEMBL3102834, “Discovery of 5-substituted pyrrolo[2,3-d]pyrimidine antifolates as dual-acting inhibitors of glycinamide ribonucleotide formyltransferase and 5-aminoimidazole-4-carboxamide ribonucleotide formyltransferase in de novo purine nucleotide biosynthesis: implications of inhibiting …” (J Med Chem, 2013) one finds Activity, inhibition and IC50 data, which are given here for 1 compound.

Active and inactive are the calls of the source. The calls are words filed in the database; no cut-off is given here.

Test [1] concerns KB. As to the kind of experiment: Cytotoxicity against human KB cells at 10 uM incubated for 48 hrs followed by compound washout measured after 10 days by colony forming assay. In kind it is functional, cell-based. Put shortly:
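About 500 KB cells were plated in FF-RPMI/DFBS with 2 nM LCV for 24 h. Drug (0–10 μM) was then added, and exposure is stated as 24 h in Methods and 48 h in the legend. Medium was replaced with drug-free FF-RPMI plus 2 nM LCV for 8–10 days. Colonies were fixed with 5% TCA, stained with 1% methylene blue in borate buffer pH 8.8, and counted; three experiments.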

The test system of test [2] is KB. The test is described as follows: Cytotoxicity against human KB cells expressing human RFC/FRalpha/PCFT assessed as depletion of ATP pools at 1 uM after 24 hrs by ion-pair HPLC analysis. It counts as functional. Put shortly: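 KB cells in FF-RPMI/10% DFBS with 2 mM glutamine and 2 nM LCV were exposed to 1 μM drug for 24 h. They were trypsinized and washed, and nucleotides were extracted. ATP was quantified by reversed-phase ion-pair HPLC on a C18 column. Results are means ± standard errors.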

The test system of test [3] is KB. As to the kind of experiment: Induction of apoptosis in human KB cells assessed as necrotic cells at 1 uM after 96 hrs by Annexin V-FITC/7-AAD staining-based flow cytometry (RVB = 7.80%). In kind it is functional. In general terms: In flow cytometry, cells or beads pass a laser one at a time.
The nature of test [4]: Cytotoxicity against chinese hamster RT16 cells expressing human FRalpha after 96 hrs by CellTitre-Blue fluorescence assay in presence of folic acid. It counts as functional, cell-based. Particulars: Cricetulus griseus, RT16, 96 h. Put shortly:
(§1)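 CHO sublines were grown in FF-RPMI/DFBS; transfectants were maintained with G418. Cells were exposed to antifolate (0–1 μM) for 96 h at 37 °C with 2 nM LCV (RT16) or 25 nM LCV (R2/PCFT4). PC43-10 cells were grown in standard RPMI1640/DFBS instead. FRα specificity was tested by adding 200 nM folic acid. Viable cells were read by CellTiter-Blue fluorescence (ex 560/em 590), and IC50 was taken from dose–response curves; means of 3–10 experiments.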

Test [5] deals with KB. As to the kind of experiment: Cell cycle arrest in human KB cells assessed as accumulation at sub-G1 phase at 1 uM after 96 hrs by propidium iodide staining-based flow cytometry (reference value: 3.5%). It counts as functional.
Test [6] in a line: Cytotoxicity against chinese hamster RT16 cells expressing human FRalpha after 96 hrs by CellTitre-Blue fluorescence assay. In kind it is functional, cell-based. Conditions: Cricetulus griseus, RT16, 96 h. Summed up:
as §1

Test [7] concerns KB. The test is described as follows: Cytotoxicity against human KB cells expressing human RFC/FRalpha/PCFT after 96 hrs by CellTitre-Blue fluorescence assay in presence of thymidine. It counts as functional, cell-based. Summed up: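 KB cells were grown in FF-RPMI with DFBS and 2 nM LCV, exposed to antifolate (0–1 μM) for 96 h at 37 °C, and read by CellTiter-Blue fluorescence. IC50 was taken from dose–response curves relative to untreated cells. Protection arms added adenosine 60 μM, thymidine 10 μM, AICA 320 μM, or folic acid 200 nM. Means of 3–10 experiments.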

The target in test [8] is Folate receptor alpha (Homo sapiens) (UniProt P15328). As to the kind of experiment: Displacement of [3H]folic acid from human FRalpha expressed in chinese hamster RT16 cells after 15 mins by scintillation counting analysis. In kind it is cell-based. Summed up: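 FRα-expressing RT16 CHO cells (~1.5 × 10^6) were grown as monolayers. Bound folates were stripped with ice-cold acetate buffer (pH 3.5), then neutralised with HEPES-buffered saline (pH 7.4). Cells were then competed with [3H]folic acid against graded unlabelled ligand. Bound label read by scintillation, normalised to Folin-phenol protein (pmol/mg). Relative affinity = inverse molar ratio for 50% displacement, folic acid set at 1. Three experiments.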
Background: Loss of bound radioactivity is the signal in a displacement assay; it reports binding, not function.

Another test relates to R2. As to the kind of experiment: Cytotoxicity against chinese hamster R2 cells after 96 hrs by CellTitre-Blue fluorescence assay. Conditions: Cricetulus griseus, R2, 96 h.

Folate receptor alpha (Homo sapiens), sequence (P15328 25-234 limits assumed): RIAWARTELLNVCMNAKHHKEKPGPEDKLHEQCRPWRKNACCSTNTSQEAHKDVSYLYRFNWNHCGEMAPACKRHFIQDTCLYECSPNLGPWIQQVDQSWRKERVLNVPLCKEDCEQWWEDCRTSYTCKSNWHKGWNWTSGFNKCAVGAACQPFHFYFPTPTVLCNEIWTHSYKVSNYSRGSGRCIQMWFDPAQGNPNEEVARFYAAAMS

Take `Nc1nc2[nH]cc(CCCCc3ccc(C(=O)N[C@@H](CCC(=O)O)C(=O)O)cc3)c2c(=O)[nH]1`: the result (in the test with KB [1]; with KB [7]; in test [8]) was Active. In addition, the inhibition at 1 µM in the test with KB [2] is more than 90%. Besides, the results for the Activity in the test on KB [3] and with KB [5] were 0.456% and 36.7%, respectively. Moreover, the IC50 in test [4] was more than 1000 nM; in test [6], 8.6 nM; with R2, more than 1000 nM.

What is called inhibition is the share of the control response that was lost under treatment. What is called IC50 is the midpoint of a concentration-inhibition curve.
